Measured values of several laboratories.
Target: Casein kinase I isoform epsilon (CSNK1E, Homo sapiens, UniProt P49674)

`C=CC(=O)N1CCC[C@@H](n2nc(-c3ccc(Oc4ccccc4)cc3)c3c(N)ncnc32)C1` gave an inhibition of 65% (enzyme activity, inhibitor; 1 µM).
For `CCCCC(=O)Nc1ccc(-c2ccc3ncn(CCC)c(=O)c3c2)cn1`, the remaining binding was 82% (binding, competition with immobilised ligand; 0.5 µM).
`C1=C/COCc2cc(ccc2OCCN2CCCC2)Nc2nccc(n2)-c2cccc(c2)COC/1` has a remaining binding of 99% (binding; 0.1 µM).
For `CN1CCN(C(=O)c2ccc(NC(=O)Nc3ccc(N(C)c4ccnc(Nc5ccc(CS(C)(=O)=O)cc5)n4)cc3)cc2)CC1`, the remaining binding was 75% (binding, competition with immobilised ligand; 1 µM).
`CC(=O)ON=C1C=CC(=C(C#N)c2ccccc2)C=C1` has an activity vs control of 60% (enzyme activity, inhibitor, ADP detection; 20 µM).
For `C#Cc1cc(-c2cc(Nc3nc(N[C@@H](C)c4ccc(F)cn4)ncc3Cl)n[nH]2)ccc1C=O`, the inhibition was 4.66% (enzyme activity, inhibitor; 0.2 µM).
For `Cc1ccc(NC(=O)c2ccnc(C(F)(F)F)c2)cc1-c1cc(OCCO)nc(N2CCOCC2)c1`, the remaining binding was 100% (binding, competition with immobilised ligand; 1 µM).
`CO[C@@H]1[C@H](N(C)C(=O)c2ccccc2)C[C@H]2O[C@]1(C)n1c3ccccc3c3c4c(c5c6ccccc6n2c5c31)C(=O)NC4` gave an inhibition of 0% (enzyme activity, inhibitor; 1 µM).
